Assays:
[1] = target: Dipeptidyl peptidase 1 (Homo sapiens, UniProt P53634); assay: Inhibition of CatL-activated recombinant human C-terminal His10-tagged cathepsin C (25 to 463 residues) expressed in mouse myeloma cells using Gly-Phe-AFC as substrate preincubated for 3 hrs followed by substrate addition and measured after 60 mins; format: cell-free
Procedure, shortened: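 Activated rhCatC was diluted to 4.4 nM in 25 mM MES, 50 mM NaCl, 5 mM DTT, 0.01% Triton X-100, pH 6.0. It was preincubated with compound (added in 10% DMSO) for 3 h at RT. Gly-Phe-AFC was then added to 100 μM final and read as fluorescence after 60 min. IC50 came from a sigmoidal nonlinear fit; values are means of at least two experiments.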

[2] = tested on: Mus musculus; assay: In vivo inhibition of CatC in po dosed C57BL/6 mouse blood assessed as reduction in neutrophil elastase activation administered twice daily for 6 days using methoxysuccinyl-Ala-Ala-Pro-Val-AMC as substrate measured up to 90 mins by fluorescence assay; format: functional, organism-based
Procedure, shortened: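 C57BL/6 mice (20−25 g; n = 10 per group) received oral doses twice daily at 6.7, 20 or 60 mg/kg for 6 days. The vehicle group got 0.5% Methocel and 0.1% Tween-80 in 100 mM citrate buffer, pH 3. Blood was drawn by eye puncture 14 h after the last dose. Bone marrow was flushed from femurs and tibias with ice-cold RPMI 1640. Cells were lysed in 50 mM Tris pH 7.4, 750 mM NaCl, 1% Triton X-100, sonicated on ice and stored at −80 °C. Lysates were diluted by protein content, with blood diluted 5-fold more than marrow. Kinetics were followed for up to 90 min. Results are % of the vehicle mean.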

C=CC(=O)Nc1cc(Oc2nc(Nc3ccc(N4CCN(C)CC4)cc3OC)ccc2N2CCCCC2)ccc1C
IC50 [1]: 17 to 17.3 nM
inhibition [2]: Dose-dependent effect

Reference: ChEMBL document CHEMBL4396895, “Identification and Optimization of Novel Cathepsin C Inhibitors Derived from EGFR Inhibitors” (J Med Chem, 2019)
